Bioassay records deposited in PubChem by Sanford-Burnham Center for Chemical Genomics.
SENP8 block-1 = SENP8 protease inhibitors, primary screen, biochemical, luminescence; inhibition, % at 10 µM; AID 2540, 2010; actives 1.2% (n = 330,000); purified SENP8, Z-RLRGG-aminoluciferin cleavage; in the data active = inhibition above about 50%
SENP7 inh = SENP7 protease inhibitors, primary screen, biochemical, luminescence, uHTS | Sentrin-specific protease 7 (Homo sapiens), Q9BQF6 | recombinant SENP7, Z-RLRGG-aminoluciferin luminescence, 40 min | inhibition, % at 5 µM | actives 1.5% (n = 330,000) | AID 434973, 2010;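 active = inhibition above about 50% at the single test dose, limit read from the data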
Target sequence (Q9BQF6 706-1050 limits assumed): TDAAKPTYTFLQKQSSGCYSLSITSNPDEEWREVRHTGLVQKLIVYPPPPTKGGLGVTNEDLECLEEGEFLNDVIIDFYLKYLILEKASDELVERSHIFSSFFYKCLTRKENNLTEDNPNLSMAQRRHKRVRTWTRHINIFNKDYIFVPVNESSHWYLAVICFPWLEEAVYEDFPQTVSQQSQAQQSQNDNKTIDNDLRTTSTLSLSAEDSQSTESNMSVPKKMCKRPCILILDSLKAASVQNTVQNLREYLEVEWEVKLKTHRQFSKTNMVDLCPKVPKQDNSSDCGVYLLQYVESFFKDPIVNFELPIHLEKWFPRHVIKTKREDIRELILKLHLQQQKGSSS
SENP8 block-2 = human SENP8 protease inhibitors, primary screen, biochemical, fluorescence, Nedd8 protein substrate, uHTS. Sentrin-specific protease 8 (Homo sapiens), Q96LD8. recombinant SENP8. inhibition, % at 20 µM. actives 0.64% (n = 360,000). AID 602440, 2012; in the data active = inhibition mostly above about 40%, no sharp cut-off; inactive = mostly below about 27%
SENP1 inh = human SENP1 catalytic domain inhibitors, primary screen, biochemical, FRET, uHTS; inhibition, % at 10 µM; recombinant SENP1 catalytic domain, CyPet-SUMO1-YPet FRET cleavage; Sentrin-specific protease 1 (Homo sapiens), Q9P0U3; actives 0.21% (n = 360,000);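 active = inhibition at least 30% at 10 µM, raw YFP signal under a set limit, fluorescence ratio 0.5 to 1.5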
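Test system: recombinant human SENP1 catalytic domain, His6-tagged / Medium: pH 8 Tris buffer with EDTA, NaCl, BME, BSA, NP40, catalase / Also added: SUMO1 FRET substrate flanked by Cypet and Ypet, 25 nM / Times: 50 min reaction at room temperature / Signal: FRET, CFP and YFP emission / Control set: no-enzyme low control and enzyme-plus-DMSO high control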
Apaf-1 inh = inhibitors of human Apaf-1 apoptosome, primary screen, biochemical, DEVD-Rh110 fluorescence, uHTS; Apoptotic protease-activating factor 1 (Homo sapiens), O14727; reconstituted apoptosome caspase-3 activity; inhibition, % at 20 µM; actives 0.71% (n = 330,000); active = inhibition of at least 40% at 20 µM
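Material: reconstituted apoptosome with Apaf-1, cytochrome c, caspase-9, procaspase-3, dATP. Technique: Rh110 fluorescence intensity. Buffer or medium: pH 7.5 Hepes buffer with CHAPS, BSA, DTT. Times: 30 min plus 50 min, RT.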
SENP6 block = SENP6 protease inhibitors, primary screen, biochemical, luminescence, uHTS; actives 1.8% (n = 330,000); inhibition, % at 10 µM; AID 2599, 2010; Recombinant SENP6 catalytic domain, aminoluciferin luminescence; Sentrin-specific protease 6 (Homo sapiens), Q9GZR1;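 active = inhibition above about 50% at the single tested dose, limit read from the data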
SENP8 conf = SENP8 protease inhibitors, retest, confirmation, biochemical, luminescence, single concentration | shares compounds with SENP7 inh | inhibition, % at 12.5 µM | actives 40% (n = 6,200) | Recombinant SENP8, Z-RLRGG-aminoluciferin luminescence, 60 min;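 active = mean inhibition across replicates above about 50%, limit read from the data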
SENP6 conf = SENP6 protease inhibitors, confirmation, biochemical, luminescence, single concentration. shares compounds with SENP7 inh. recombinant SENP6, Z-RLRGG-aminoluciferin luminescence. actives 58% (n = 6,200). inhibition, % at 12.5 µM. AID 488915, 2010
SENP7 conf = SENP7 protease inhibitors, retest, confirmation, biochemical, luminescence, single concentration. shares compounds with SENP7 inh. recombinant SENP7, Z-RLRGG-aminoluciferin luminescence, 40 min. inhibition, % at 12.5 µM. actives 69% (n = 6,200)
Casp3 select = caspase-3 protease inhibitors, confirmation, selectivity assay for SENP inhibitor project, biochemical, single concentration; shares compounds with SENP7 inh; purified caspase-3, Z-DEVD-aminoluciferin luminescence, 60 min; inhibition, % at 12.5 µM; actives 60% (n = 6,200);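 active = mean inhibition above about 50%, limit read from the data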
Luc interf = luminescence interference (SENP counter-screen); shares compounds with SENP7 inh; Pre-incubated SENP8/Z-RLRGG-aminoluciferin, luciferase luminescence interference; inhibition, % at 12.5 µM; actives 39% (n = 6,200); AID 488919;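 active = mean inhibition above about 50% when retested at one dose, limit read from the data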
Apaf-1 inh conf2 = Apaf-1 inhibitors, single-dose retest, confirmation, biochemical, fluorescence, DEVD-Rh110, 20 µM. shares compounds with Apaf-1 inh. reconstituted apoptosome, caspase-3 DEVD-Rh110 fluorescence. inhibition, % at 20 µM. actives 25% (n = 1,800);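 active = mean inhibition of at least 40% at 20 µM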
Rh110 quench = Rh110 fluorescence interference by putative Apaf-1 inhibitors, confirmation, artefact control for Apaf-1 inhibitor project, biochemical, 20 µM | 1,800 tested, under 10 active | shares compounds with Apaf-1 inh | activation (fluorescence interference), % at 20 µM | AID 504615, 2011 | quenched caspase reaction;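 active = signal rise of 40% or more at 20 µM, treated as a fluorescence artifact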
Fluor interf inh = fluorescence interference of Apaf-1 inhibitor hits, dose response, artefact control for Apaf-1 inhibitor project; 460 tested, under 10 active; fluorescence interference counterscreen, Apaf-1 assay format; IC50, µM; shares compounds with Apaf-1 inh; call rule not given here
A number is an active result. In the library only some 2.9% were active in any assay of this set; here they are far more common.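 Rule for the calls, unless noted: active = mean inhibition above about 50% in the one-dose retest (limit read from the data); inactive = the rest.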

How did COc1ccc(-n2c(N)c(C(=O)NCC3CCCO3)c3nc4ccccc4nc32)c(OC)c1 (stereo unspecified) do in these assays?
SENP8 block-1: inactive; SENP7 inh: inactive; SENP8 block-2: inactive; SENP1 inh: inactive; Apaf-1 inh: 66; SENP6 block: 68; SENP8 conf: inactive; SENP6 conf: inactive; SENP7 conf: inactive; Casp3 select: inactive; Luc interf: inactive; Apaf-1 inh conf2: inactive; Rh110 quench: inactive

How did O=C1C=C(Nc2ccccc2)c2ccccc2C1=O do in these assays?
SENP8 block-1: 73; SENP7 inh: inactive; SENP8 block-2: inactive; SENP1 inh: inactive; Apaf-1 inh: 92; SENP6 block: 81; SENP8 conf: inactive; SENP6 conf: 87; SENP7 conf: 72; Casp3 select: inactive; Luc interf: inactive; Apaf-1 inh conf2: 91; Rh110 quench: inactive; Fluor interf inh: inactive

How did CCCCC(=O)Nc1nc2c(OC)cc([N+](=O)[O-])cc2s1 do in these assays?
SENP8 block-1: inactive; SENP7 inh: inactive; SENP8 block-2: inactive; SENP1 inh: inactive; Apaf-1 inh: inactive; SENP6 block: inactive

What do the screens show for `COc1ccc(/C=C/c2nc3ccccc3n2Cc2ccc(OC)c(OC)c2)cc1`?
SENP8 block-1: inactive; SENP7 inh: inactive; SENP8 block-2: inactive; SENP1 inh: inactive; Apaf-1 inh: inactive; SENP6 block: inactive

How did COc1ccc(Cc2nc(-c3ccccn3)no2)cc1 do in these assays?
SENP8 block-1: inactive; SENP7 inh: inactive; SENP8 block-2: inactive; SENP1 inh: inactive; Apaf-1 inh: inactive; SENP6 block: inactive

How did Cc1cccc(C(C(=O)NC2CCCCC2)N(C(=O)c2csnn2)C2CC2)c1 (stereo unspecified) do in these assays?
SENP8 block-1: inactive; SENP7 inh: inactive; SENP8 block-2: inactive; SENP1 inh: inactive; Apaf-1 inh: inactive; SENP6 block: inactive
